ChEMBL document CHEMBL1152982, “Synthetic analogue of rocaglaol displays a potent and selective cytotoxicity in cancer cells: involvement of apoptosis inducing factor and caspase-12” (J Med Chem, 2009)
Calls of active or inactive are those of the source. No cut-off for these calls is given here. Residues, ends and D or L forms follow the SMILES beside them. *: point of attachment. Cbz = O=C(OCc1ccccc1)*; CH2F = FC*

Key:
[1] = Drug localization in mitochondria of human HeLa cells at 50 uM after 2 hrs by Mito-Tracker Red dye; type: ADME
Method in brief: (§1)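 Live HeLa cells incubated with 50 μM fluorescent probe for 2 h, then 15 min with 1 μM organelle dye: Mito-Tracker Red (mitochondria), ER-tracker red (endoplasmic reticulum), or BODIPY 558/568 brefeldin A (ER plus Golgi). Localization judged by overlap of probe and dye signals in merged confocal images.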

[2] = Drug localization in endoplasmic reticulum of human HeLa cells at 50 uM after 2 hrs by ER tracker; type: ADME, cell-based; method in brief: as §1
HL-60 [3] = test: Cytotoxicity against human HL60 cells after 72 hrs by MTS assay; type: functional, cell-based; conditions: HL-60, 72 h
Method in brief: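 HL60 cells exposed to compound for 72 h; proliferation/viability read by MTS assay. IC50 taken from dose-response curves run in duplicate.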

MCF7 [4] = test: Cytotoxicity against human MCF7 cells after 72 hrs by MTS assay; type: functional, cell-based
Method in brief: (§2)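 Human cancer lines treated for 72 h and proliferation/viability read by MTS assay; dose-response curves in duplicate with IC50 taken from the curves; MCF7R is the P-gp (MDR1)-expressing resistant line.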

HCT-116 = test: Cytotoxicity against human HCT116 cells after 72 hrs by MTS assay; type: functional, cell-based; conditions: HCT-116, 72 h; method in brief: as §2
[5] = molecular target: ATP-dependent translocase ABCB1 (Homo sapiens, UniProt P08183); test: Inhibition of P-glycoprotein expressing human MCF7 cells assessed as change in rhodamine 123 efflux at 0.1 to 1 uM; type: cell-based
Chain of ATP-dependent translocase ABCB1 (P08183 whole entry): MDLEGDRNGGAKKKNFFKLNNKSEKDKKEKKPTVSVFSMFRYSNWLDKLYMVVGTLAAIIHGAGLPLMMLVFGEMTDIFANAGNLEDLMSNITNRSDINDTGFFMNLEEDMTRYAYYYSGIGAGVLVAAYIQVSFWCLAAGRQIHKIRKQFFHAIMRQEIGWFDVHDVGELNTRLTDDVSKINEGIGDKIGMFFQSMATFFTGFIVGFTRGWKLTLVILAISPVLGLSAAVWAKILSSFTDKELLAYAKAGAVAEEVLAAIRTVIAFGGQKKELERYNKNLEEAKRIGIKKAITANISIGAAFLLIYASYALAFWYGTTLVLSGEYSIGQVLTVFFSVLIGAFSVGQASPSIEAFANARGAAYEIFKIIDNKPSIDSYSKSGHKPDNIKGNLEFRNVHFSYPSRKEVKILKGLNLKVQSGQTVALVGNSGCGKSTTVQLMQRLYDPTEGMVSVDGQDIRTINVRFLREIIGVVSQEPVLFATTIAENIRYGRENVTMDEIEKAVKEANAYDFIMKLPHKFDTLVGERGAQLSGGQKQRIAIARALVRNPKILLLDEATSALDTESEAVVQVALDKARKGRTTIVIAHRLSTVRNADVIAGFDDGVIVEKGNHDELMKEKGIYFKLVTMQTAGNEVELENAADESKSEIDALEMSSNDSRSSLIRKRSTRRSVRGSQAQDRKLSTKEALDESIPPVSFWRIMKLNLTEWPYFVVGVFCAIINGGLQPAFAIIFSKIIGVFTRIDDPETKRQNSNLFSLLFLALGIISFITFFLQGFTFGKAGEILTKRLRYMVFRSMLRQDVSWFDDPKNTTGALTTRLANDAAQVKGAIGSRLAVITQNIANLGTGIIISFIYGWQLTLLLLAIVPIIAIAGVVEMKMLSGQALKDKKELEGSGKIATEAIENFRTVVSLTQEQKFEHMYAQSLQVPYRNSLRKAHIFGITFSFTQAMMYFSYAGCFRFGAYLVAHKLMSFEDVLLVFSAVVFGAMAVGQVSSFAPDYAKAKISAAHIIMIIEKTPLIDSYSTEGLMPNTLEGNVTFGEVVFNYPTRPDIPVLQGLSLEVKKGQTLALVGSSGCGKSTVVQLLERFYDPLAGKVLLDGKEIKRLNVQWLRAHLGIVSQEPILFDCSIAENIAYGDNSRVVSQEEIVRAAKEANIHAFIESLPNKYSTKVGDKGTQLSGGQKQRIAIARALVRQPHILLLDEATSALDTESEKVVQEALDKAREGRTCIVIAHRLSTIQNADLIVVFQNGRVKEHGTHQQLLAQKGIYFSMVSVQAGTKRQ

MCF7 [6] = test: Cytotoxicity against human MCF7 cells expressing P-glycoprotein after 72 hrs by MTS assay; type: functional, cell-based; method in brief: as §2
HepG2 [7] = test: Cytotoxicity against human HepG2 cells after 72 hrs by MTS assay; type: functional, cell-based; method in brief: as §2
HCT-15 = test: Cytotoxicity against human HCT15 cells after 72 hrs by MTS assay; type: functional, cell-based; method in brief: as §2
KB = test: Cytotoxicity against human KB cells after 72 hrs by MTS assay; type: functional, cell-based; method in brief: as §2
HeLa = test: Binding affinity to eIF4A in human HeLa cell extract by agarose pulldown assay; type: cell-free
[8] = Inhibition of cap-dependent […] of firefly luciferase in mouse Krebs2 cell extract; type: functional, cell-free
HL-60 [9] = test: Cytotoxicity against human HL60 cells; type: functional, cell-based
HL-60 [10] = test: Induction of apoptosis in human HL60 cells assessed as increase in caspase 3/7-mediated at 1 uM after 48 hrs measured by spectroscopy; type: functional
Method in brief: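 HL60 cells treated 48 h. Whole-cell extracts tested for cleavage of the caspase-3 substrate DEVD-AMC, with fluorescence release read spectroscopically. Rates taken from the slope of the linear time course and expressed as fold-activation over the DMSO-treated control.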

HL-60 [11] = test: Cell cycle arrest in human HL60 cells assessed as accumulation of cells in G2/M phase at 20 nM after 48 hrs by FACS analysis; type: functional, cell-based
Method in brief: (§3)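 HL60 cells treated for 48 h; vehicle control 1% DMSO, doxorubicin as positive control. Propidium iodide staining, DNA content by flow cytometry giving cell-cycle distribution (G2/M, G0-G1 peaks); n = 4, each sample in duplicate.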

H9c2 [12] = test: Induction of apoptosis in rat H9c2 cells at 1 uM after 24 hrs by FACS analysis; type: cell-based; conditions: h9c2, 24 h
Method in brief: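 Rat H9c2 cardiomyoblasts treated 24 h with compound or vehicle. Cells labeled with annexin V and propidium iodide and analyzed by FACS for apoptosis.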

HL-60 [13] = test: Inhibition of chymotrypsin-like activity of proteasome in human HL60 cells at 100 nM
Method in brief: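 Lysates of HL60 cells treated with compound; chymotrypsin-like proteasome activity of the lysate measured in vitro.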

HL-60 [14] = test: Cell cycle arrest in human HL60 cells assessed as increase in G0/G1 peak at 200 nM after 48 hrs by FACS analysis; type: functional, cell-based; method in brief: as §3
[15] = Drug localization in endoplasmic reticulum of human HeLa cells after 2 hrs by ER tracker; type: ADME, cell-based; method in brief: as §1
[16] = Drug localization in golgi apparatus of human HeLa cells after 2 hrs by Brefeldin tracker; type: ADME, cell-based; method in brief: as §1
[17] = Drug localization in mitochondria of human HeLa cells after 2 hrs by Mito-Tracker Red dye
HL-60 [18] = test: Cell cycle arrest in human HL60 cells assessed as accumulation of cells in G2/M phase at 200 nM after 48 hrs by FACS analysis; type: functional, cell-based; method in brief: as §3
HL-60 [19] = test: Inhibition of proteasome activity in human HL60 cells at 20 to 200 nM; type: subcellular
Method in brief: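 Lysates of HL60 cells incubated with compound; in vitro chymotrypsin-like and trypsin-like proteasome activities measured with fluorogenic AMC substrates (LLVY-AMC, RLR-AMC).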

HL-60 [20] = test: Induction of apoptosis in human HL60 cells assessed as caspase 3/7-mediated DEVD-AMC substrate cleavage at 1 to 1000 nM after 48 hrs by spectroscopy; type: functional, cell-based
Method in brief: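 HL60 cells treated 48 h, doxorubicin as positive control; whole-cell extracts incubated with DEVD-AMC, fluorescence release followed over time; rate from slope of linear phase, expressed as fold-activation over DMSO-treated control.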

HL-60 [21] = test: Antiproliferative activity against human HL60 cells at 50 nM in presence of […] inhibitor necrostatin 1; type: functional, cell-based
Method in brief: (§4)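 HL60 cells exposed for 72 h, with or without co-treatment with Z-VAD-FMK (50 μM), necrostatin-1 (50 μM) or 3-methyladenine (2 mM). Antiproliferative effect was compared against vehicle.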

HepG2 [22] = test: Enhancement of doxorubicin-induced cytotoxicity against human HepG2 cells after 72 hrs by MTS assay; type: functional, cell-based
Method in brief: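 HepG2 cells given the test agent alone or together with 150 nM doxorubicin for 72 h; proliferation by MTS assay; duplicate experiments, n = 3.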

HL-60 [23] = test: Cell cycle arrest in human HL60 cells assessed as increase in G0/G1 peak at 20 nM after 48 hrs by FACS analysis; type: functional, cell-based; method in brief: as §3
H9c2 [24] = test: Induction of apoptosis in rat H9c2 cells at 0.5 to 50 nM after 24 hrs by FACS analysis; type: cell-based; conditions: h9c2, 24 h, 0.05 µM
Method in brief: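 Rat H9c2 cardiomyoblasts treated 24 h (0.5-50 nM) or 24, 48 and 72 h (20 nM) versus vehicle; annexin V plus propidium iodide labeling and FACS for apoptosis; viability in parallel by MTS; doxorubicin 1 μM as positive control.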

HL-60 [25] = test: Antiproliferative activity against human HL60 cells at 50 nM in presence of caspase inhibitor Z-VAD-FMK; type: functional, cell-based; method in brief: as §4
HL-60 [26] = test: Antiproliferative activity against human HL60 cells at 50 nM in presence of […] inhibitor 3-methyladenine; type: functional, cell-based; method in brief: as §4
[27] = Homo sapiens, MCF7, 72 h, read-out: IC50
[28] = Homo sapiens, HCT-15, 72 h, read-out: IC50
[29] = Homo sapiens, HepG2, 72 h, read-out: IC50

Compound: COc1ccc2c(c1)O[C@@]1(c3ccc(Br)cc3)[C@H](c3ccccc3)[C@@H](C(=O)NCCOCCOCCNC(=O)Cc3cc(=O)oc4cc(N(C)C)ccc34)[C@@H](O)[C@@]21O
- Activity [1]: Not Active
- Activity [2]: Active
- IC50 (HL-60 [3]): 130 nM

Compound: COc1ccc([C@@H]2C[C@@H](O)[C@@]3(O)c4c(OC)cc(OC)cc4O[C@@]23c2ccccc2)cc1
- IC50 (MCF7 [4]; mcf7): Not Active
- IC50 (HCT-116): > 10000 nM
- Activity [5]: Not Active
- IC50 (MCF7 [6]; [27]): > 10000 nM
- IC50 (HepG2 [7]; hepg2): Not Active
- IC50 (HCT-15; hct-15): Not Active
- IC50 (KB): > 10000 nM
- IC50 (HL-60 [3]): > 10000 nM

Compound: COc1cc(OC)c2c(c1)O[C@@]1(c3ccc(Br)cc3)[C@H](c3ccccc3)[C@@H](C(=O)NCCOCCOCCOCCOCCOCCOCN)[C@@H](O)[C@@]21O
- Activity (HeLa): inactive

Compound: COC(=O)[C@H]1[C@@H](OC=O)[C@@]2(O)c3c(OC)cc(OC)cc3O[C@@]2(c2ccc(OC)cc2)[C@@H]1c1ccccc1
- IC50 [8]: 3000 nM

Compound: CC(=O)O[C@@]12CO[C@@H]1C[C@H](O)[C@@]1(C)C(=O)[C@H](O)C3=C(C)[C@@H](OC(=O)[C@H](O)[C@@H](NC(=O)OC(C)(C)C)c4ccccc4)C[C@@](O)([C@@H](OC(=O)c4ccccc4)[C@H]21)C3(C)C.O.O.O [DOCETAXEL]
- IC50 (MCF7 [4]; mcf7): Not Active
- IC50 (HCT-116): 0.5 nM
- IC50 (MCF7 [6]; mcf7): Not Active
- IC50 (HepG2 [7]; hepg2): Not Active
- IC50 (HCT-15; [28]): 13 nM
- IC50 (KB): 0.2 nM
- IC50 (HL-60 [3]): 0.5 nM

Compound: CC[C@@]1(O)C(=O)OCc2c1cc1n(c2=O)Cc2cc3ccccc3nc2-1 [CAMPTOTHECIN]
- IC50 (MCF7 [4]; [27]): 10 nM
- IC50 (HCT-116): 2 nM
- IC50 (MCF7 [6]; [27]): 3 nM
- IC50 (HepG2 [7]; [29]): 455 nM
- IC50 (HCT-15; [28]): 3 nM
- IC50 (KB): 38 nM
- IC50 (HL-60 [3]): 6 nM

Compound: COC(=O)[C@H]1[C@@H](O)[C@@]2(O)c3c(OC)cc(O[C@@H]4O[C@@H]([C@H](O)CO)CO[C@H]4OC)cc3O[C@@]2(c2ccc(OC)cc2)[C@@H]1c1ccccc1 [SILVESTROL]
- IC50 [8]: 300 nM

Compound: COC(=O)C[C@H](NC(=O)[C@H](C)NC(=O)[C@@H](NC(=O)[C@H](C)NC(=O)OCc1ccccc1)[C@@H](C)O)C(=O)CF (Cbz-ATAD(OMe)-CH2F)
- Activity (HL-60 [9]): Active

Compound: COc1cccc2c1C(=O)c1c(O)c3c(c(O)c1C2=O)C[C@@](O)(C(=O)CO)C[C@@H]3O[C@H]1C[C@H](N)[C@H](O)[C@H](C)O1 [DOXORUBICIN]
- IC50 (MCF7 [4]; [27]): 12 nM
- IC50 (HCT-116): 6 nM
- IC50 (MCF7 [6]; [27]): 58 nM
- IC50 (HepG2 [7]; [29]): 240 nM
- fold change (FC) (HL-60 [10]): 14
- IC50 (HCT-15; [28]): 81 nM
- Activity (HL-60 [11]): Active
- IC50 (KB): 1 nM
- IC50 (HL-60 [3]): 13 nM
- fold change (FC) (H9c2 [12]): 3

Compound: CC(C)C[C@H](NC(=O)[C@H](Cc1ccccc1)NC(=O)c1cnccn1)B(O)O
- Activity (HL-60 [13]): Active

Compound: COc1cc(OC)c2c(c1)O[C@@]1(c3ccccc3)[C@H](c3ccccc3)C[C@@H](O)[C@@]21O
- IC50 (MCF7 [4]; [27]): 10000 nM
- IC50 (HCT-116): 6000 nM
- Activity [5]: Not Active
- IC50 (MCF7 [6]; [27]): 10000 nM
- IC50 (HepG2 [7]; [29]): > 10000 nM
- IC50 (HCT-15; [28]): 8000 nM
- IC50 (KB): 2500 nM
- IC50 (HL-60 [3]): 6000 nM

Compound: CC(=O)NCCOCCOCCNC(=O)Cc1cc(=O)oc2cc(N(C)C)ccc12
- Activity (HL-60 [14]): inactive
- Activity [15]: Not Active
- Activity [16]: Not Active
- Activity [17]: Not Active

Compound: CC[C@]1(O)C[C@@H]2CN(CCc3c([nH]c4ccccc34)[C@@](C(=O)OC)(c3cc4c(cc3OC)N(C)[C@H]3[C@@](O)(C(=O)OC)[C@H](OC(C)=O)[C@]5(CC)C=CCN6CC[C@]43[C@@H]65)C2)C1 [VINBLASTINE]
- IC50 (MCF7 [4]; [27]): 4.6 nM
- IC50 (HCT-116): 1.3 nM
- IC50 (MCF7 [6]; mcf7): Not Active
- IC50 (HepG2 [7]; hepg2): Not Active
- IC50 (HCT-15; [28]): 10 nM
- IC50 (KB): 0.8 nM
- IC50 (HL-60 [3]): 1 nM

Compound: COc1ccc([C@@]23Oc4cc(OC)cc(OC)c4[C@]2(O)[C@H](O)C[C@H]3c2ccccc2)cc1 (racemic) [ROCAGLAOL]
- IC50 (MCF7 [4]; [27]): 4 nM
- Activity (HL-60 [14]): Active
- Activity (HL-60 [18]): Active
- Activity (HL-60 [19]): inactive
- Activity (HL-60 [20]): inactive
- IC50 (HCT-116): 6 nM
- Activity (HL-60 [21]): inactive
- Activity [5]: Not Active
- Activity (HepG2 [22]): Active
- IC50 (MCF7 [6]; [27]): 4 nM
- IC50 (HepG2 [7]; [29]): 70 nM
- Activity (HL-60 [23]): Active
- Activity (H9c2 [24]): Not Active
- Activity (HL-60 [25]): inactive
- IC50 (HCT-15; [28]): 6 nM
- Activity (HL-60 [11]): Active
- IC50 (KB): 2 nM
- IC50 (HL-60 [3]): 3 nM
- Activity (HL-60 [26]): inactive
